Broadly, the pKi is the negative decadic logarithm of the Ki, by convention in mol/L. Read a high pKi as a small Ki. By pIC50 is commonly meant the negative decadic logarithm of the IC50, by convention in mol/L. The inhibition is the share of the control response that was lost under treatment. By half-life is commonly meant how long it takes for the measured level to halve. Lower therefore signals fast loss. As usually defined, the AUC is the area under the concentration-time curve, a measure of exposure.

One compound from ChEMBL document CHEMBL5055621, “Synthesis and Characterization of the Novel Rodent-Active and CNS-Penetrant P2X7 Receptor Antagonist Lu AF27139” (J Med Chem, 2021) can be followed below.

pIC50, pKi: −log10 of the molar value.

In data set [1] the target is T1, P2X purinoceptor 7 (Homo sapiens, UniProt Q99572).
T1 sequence (Q99572 whole entry): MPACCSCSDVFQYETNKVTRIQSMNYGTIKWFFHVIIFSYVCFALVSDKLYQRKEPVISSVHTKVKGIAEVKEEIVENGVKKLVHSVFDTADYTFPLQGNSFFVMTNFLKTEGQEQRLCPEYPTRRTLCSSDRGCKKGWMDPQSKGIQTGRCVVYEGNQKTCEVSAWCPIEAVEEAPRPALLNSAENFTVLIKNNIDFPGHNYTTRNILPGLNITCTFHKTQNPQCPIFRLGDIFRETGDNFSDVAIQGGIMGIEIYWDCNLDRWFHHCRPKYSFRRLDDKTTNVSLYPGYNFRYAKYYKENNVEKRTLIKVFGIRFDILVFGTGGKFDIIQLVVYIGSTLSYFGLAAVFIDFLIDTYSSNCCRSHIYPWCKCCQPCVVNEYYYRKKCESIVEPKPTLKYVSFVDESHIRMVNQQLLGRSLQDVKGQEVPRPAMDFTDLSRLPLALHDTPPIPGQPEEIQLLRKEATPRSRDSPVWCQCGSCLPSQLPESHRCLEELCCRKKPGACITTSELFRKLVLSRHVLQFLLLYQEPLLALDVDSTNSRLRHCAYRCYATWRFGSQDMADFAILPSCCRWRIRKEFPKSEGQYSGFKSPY
In words: Displacement of [3H]-A-804598 from human P2X7 receptor expressed in HEK293 cell membrane by in vitro binding assay. The data set is classed as cell membranes.

The target in data set [2] is T2, P2X purinoceptor 7 (Rattus norvegicus, UniProt Q64663).
T2 sequence (Q64663 whole entry): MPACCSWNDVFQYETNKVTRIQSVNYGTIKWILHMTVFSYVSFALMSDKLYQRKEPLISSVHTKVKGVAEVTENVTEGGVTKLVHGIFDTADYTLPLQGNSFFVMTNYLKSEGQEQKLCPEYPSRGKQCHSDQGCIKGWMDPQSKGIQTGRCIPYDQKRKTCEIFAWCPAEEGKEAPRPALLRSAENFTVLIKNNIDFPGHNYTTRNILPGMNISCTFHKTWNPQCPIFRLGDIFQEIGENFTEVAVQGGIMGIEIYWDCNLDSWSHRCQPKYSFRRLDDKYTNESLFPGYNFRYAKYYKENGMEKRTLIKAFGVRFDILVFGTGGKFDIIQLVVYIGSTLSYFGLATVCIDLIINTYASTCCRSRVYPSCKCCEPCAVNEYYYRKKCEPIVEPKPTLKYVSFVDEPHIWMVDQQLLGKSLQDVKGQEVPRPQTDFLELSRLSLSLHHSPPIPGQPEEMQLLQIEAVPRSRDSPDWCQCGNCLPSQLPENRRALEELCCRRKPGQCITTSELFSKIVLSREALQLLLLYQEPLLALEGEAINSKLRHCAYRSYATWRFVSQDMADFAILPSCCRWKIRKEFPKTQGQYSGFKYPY
In words: Antagonist activity at rat P2X7 receptor expressed in HEK293 cells assessed as inhibition of BzATP-induced current at -60 mV by whole cell QPatch electrophysiology. The data set is classed as cell-based. Put shortly:
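QPatch automated whole-cell recording was done on rat P2X7-HEK293 cells held at −60 mV. External solution contained 0.1 mM MgCl2 and 0.3 mM CaCl2 (pH 7.4); the CsCl/EGTA internal was pH 7.2.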
(In patch-clamp work, channel activity is measured electrically.)

Another data set deals with hERG (KCNH2) (Homo sapiens, UniProt Q12809). Nature of the data set: Inhibition of human ERG at 30 uM. Put shortly: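 hERG channel inhibition was measured at 30 μM.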
Data set [3] addresses T3, Cytochrome P450 2D6 (Homo sapiens, UniProt P10635). Nature of the data set: Time dependent inhibition of CYP2D6 (unknown origin) upto 25 uM. It counts as ADME.
The target in data set [4] is Adenosine receptor A2a (Homo sapiens) (UniProt P29274). Nature of the data set: Displacement of [3H]-CGS 21680 from human recombinant adenosine A2A receptor at 10 uM after 120 mins by scintillation counting analysis relative to control.
Data set [5] deals with T2, P2X purinoceptor 7. In words: Antagonist activity at rat P2X7 receptor expressed in HEK293 cells assessed as inhibition of BzATP-induced calcium-flux measured after 60 mins by FLIPR analysis. The data set is classed as cell-based. Summed up: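 Stable rat or mouse P2X7 HEK293 cells in HBSS/20 mM HEPES/2.5 mM probenecid/0.05% BSA, pH 7.4, were loaded with Fluo-4 NW (37 °C 30 min, RT 30 min). After 30 min at RT, calcium fluorescence was read by FLIPR; n ≥ 3.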

Data set [6] can be described thus: Half life in rat at 1 mg/kg, iv and 2 mg/kg, po. It counts as ADME, organism-based. The following applies: in vivo. Summed up:
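Rats received 1 mg/kg iv or 2 mg/kg po. The plasma concentration–time profile was analysed by a noncompartmental model to give half-life, Cmax, Tmax and absolute oral bioavailability.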

The target of data set [7] is T3, Cytochrome P450 2D6. In words: Inhibition of CYP2D6 (unknown origin) upto 25 uM. It counts as ADME.
The target in the next data set is T4, Cytochrome P450 2C8 (Homo sapiens, UniProt P10632).
T4 sequence (P10632 whole entry): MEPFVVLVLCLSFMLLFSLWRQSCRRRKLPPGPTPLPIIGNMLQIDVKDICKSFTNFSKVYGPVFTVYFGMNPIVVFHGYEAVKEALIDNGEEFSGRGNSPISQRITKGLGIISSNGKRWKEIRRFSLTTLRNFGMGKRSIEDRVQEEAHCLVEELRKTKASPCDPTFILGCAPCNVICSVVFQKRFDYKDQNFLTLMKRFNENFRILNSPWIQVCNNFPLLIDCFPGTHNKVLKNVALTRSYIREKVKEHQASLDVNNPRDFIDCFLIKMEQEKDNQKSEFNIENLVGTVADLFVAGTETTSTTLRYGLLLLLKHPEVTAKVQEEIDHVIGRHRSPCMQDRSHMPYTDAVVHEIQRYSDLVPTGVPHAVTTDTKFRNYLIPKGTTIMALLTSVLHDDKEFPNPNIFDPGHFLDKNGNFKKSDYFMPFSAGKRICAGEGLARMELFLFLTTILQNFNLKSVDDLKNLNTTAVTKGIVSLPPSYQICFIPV
In words: Inhibition of CYP2C8 (unknown origin) upto 25 uM. The data set is classed as ADME.

The target in a further data set is Cytochrome P450 2C19 (Homo sapiens, UniProt P33261). In words: Time dependent inhibition of CYP2C19 (unknown origin) upto 25 uM. It counts as ADME.
Data set [8] can be described thus: AUC (0 to 8 hrs) in female mouse at 100 mg/kg, po after 14 days. The following applies: in vivo.

T3 sequence (P10635 whole entry): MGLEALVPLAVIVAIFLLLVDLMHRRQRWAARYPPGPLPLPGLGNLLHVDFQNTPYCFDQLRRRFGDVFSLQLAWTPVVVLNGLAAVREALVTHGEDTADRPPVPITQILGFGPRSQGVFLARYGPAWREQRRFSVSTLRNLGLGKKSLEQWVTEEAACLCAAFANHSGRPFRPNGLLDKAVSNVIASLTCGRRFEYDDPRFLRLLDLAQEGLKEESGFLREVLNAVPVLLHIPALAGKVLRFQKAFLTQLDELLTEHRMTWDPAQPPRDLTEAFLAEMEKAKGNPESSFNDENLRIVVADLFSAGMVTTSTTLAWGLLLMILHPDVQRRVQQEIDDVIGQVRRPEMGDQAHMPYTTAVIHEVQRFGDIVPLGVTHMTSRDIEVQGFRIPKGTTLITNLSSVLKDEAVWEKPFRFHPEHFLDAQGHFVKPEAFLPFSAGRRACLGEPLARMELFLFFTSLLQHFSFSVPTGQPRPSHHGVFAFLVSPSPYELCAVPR
Chain of Adenosine receptor A2a (Homo sapiens) (P29274 whole entry): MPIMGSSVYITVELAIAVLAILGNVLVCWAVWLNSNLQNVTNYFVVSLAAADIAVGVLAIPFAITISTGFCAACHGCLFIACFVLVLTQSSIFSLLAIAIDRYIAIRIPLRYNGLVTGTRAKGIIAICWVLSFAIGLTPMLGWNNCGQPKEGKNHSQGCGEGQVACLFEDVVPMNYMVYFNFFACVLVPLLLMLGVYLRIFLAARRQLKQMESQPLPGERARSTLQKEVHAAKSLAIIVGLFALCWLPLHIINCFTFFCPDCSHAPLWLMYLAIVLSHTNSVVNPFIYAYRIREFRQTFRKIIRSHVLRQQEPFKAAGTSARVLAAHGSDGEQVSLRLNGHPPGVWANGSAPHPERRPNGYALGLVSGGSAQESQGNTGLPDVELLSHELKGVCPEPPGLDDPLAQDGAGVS
Chain of Cytochrome P450 2C19 (P33261 whole entry): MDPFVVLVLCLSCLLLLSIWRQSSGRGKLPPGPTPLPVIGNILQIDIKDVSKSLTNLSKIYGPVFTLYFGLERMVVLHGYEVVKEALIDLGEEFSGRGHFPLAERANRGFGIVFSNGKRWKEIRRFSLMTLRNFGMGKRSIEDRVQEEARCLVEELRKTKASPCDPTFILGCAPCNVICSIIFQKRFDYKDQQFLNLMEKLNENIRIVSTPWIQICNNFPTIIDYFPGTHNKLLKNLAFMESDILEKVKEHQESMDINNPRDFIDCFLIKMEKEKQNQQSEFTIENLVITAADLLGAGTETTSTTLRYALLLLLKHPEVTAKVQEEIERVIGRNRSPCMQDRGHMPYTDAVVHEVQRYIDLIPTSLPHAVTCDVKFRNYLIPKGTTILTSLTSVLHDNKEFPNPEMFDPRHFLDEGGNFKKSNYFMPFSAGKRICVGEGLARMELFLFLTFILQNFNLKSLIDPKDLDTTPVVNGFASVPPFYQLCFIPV
Chain of hERG (KCNH2) (Q12809 whole entry): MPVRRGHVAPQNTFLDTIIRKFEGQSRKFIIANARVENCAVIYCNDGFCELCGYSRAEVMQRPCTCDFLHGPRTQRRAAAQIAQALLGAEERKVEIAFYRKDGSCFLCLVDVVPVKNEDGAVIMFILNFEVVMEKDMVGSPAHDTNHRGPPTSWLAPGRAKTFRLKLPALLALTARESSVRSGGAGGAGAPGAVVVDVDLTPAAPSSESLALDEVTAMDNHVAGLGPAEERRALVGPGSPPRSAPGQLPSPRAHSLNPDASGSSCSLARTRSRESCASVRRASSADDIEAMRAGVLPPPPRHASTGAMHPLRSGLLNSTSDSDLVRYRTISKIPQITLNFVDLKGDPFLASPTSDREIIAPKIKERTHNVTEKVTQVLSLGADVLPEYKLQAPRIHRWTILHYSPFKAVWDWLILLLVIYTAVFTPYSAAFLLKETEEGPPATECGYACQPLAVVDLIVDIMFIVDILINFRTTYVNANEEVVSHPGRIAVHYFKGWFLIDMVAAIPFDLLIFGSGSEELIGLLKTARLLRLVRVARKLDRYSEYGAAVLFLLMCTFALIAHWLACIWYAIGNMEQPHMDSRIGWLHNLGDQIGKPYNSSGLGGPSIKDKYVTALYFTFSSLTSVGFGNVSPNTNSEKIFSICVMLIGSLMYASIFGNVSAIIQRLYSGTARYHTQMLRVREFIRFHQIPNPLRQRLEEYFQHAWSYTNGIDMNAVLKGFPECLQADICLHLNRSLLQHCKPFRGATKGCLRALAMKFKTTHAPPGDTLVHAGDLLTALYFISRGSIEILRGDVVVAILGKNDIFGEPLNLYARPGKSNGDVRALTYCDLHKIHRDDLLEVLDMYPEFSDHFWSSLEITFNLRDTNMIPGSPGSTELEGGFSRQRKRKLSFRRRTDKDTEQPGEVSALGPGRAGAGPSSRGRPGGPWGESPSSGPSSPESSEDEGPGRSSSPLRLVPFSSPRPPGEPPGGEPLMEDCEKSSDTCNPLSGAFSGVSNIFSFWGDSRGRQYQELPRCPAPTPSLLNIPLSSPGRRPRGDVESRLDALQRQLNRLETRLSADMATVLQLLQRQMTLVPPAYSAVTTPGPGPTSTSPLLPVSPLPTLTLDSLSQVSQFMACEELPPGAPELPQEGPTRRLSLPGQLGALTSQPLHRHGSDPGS

For the compound `O=C(NC[C@H](c1ccc(Cl)cc1)N1CCOCC1)c1sc(-c2ncccn2)nc1C(F)(F)F`, the pKi on P2X purinoceptor 7 [1] was 7.26. The negative-log IC50 (pIC50) is 7.18 at P2X purinoceptor 7 [2] and 8.62 on P2X purinoceptor 7 [5]. On hERG (KCNH2), this compound displayed an inhibition at 30 µM of 44%. The TDI entry on Cytochrome P450 2D6 [3] and on Cytochrome P450 2C19 was “Not Active” throughout. Also, the inhibition in data set [4] came to 34%. For the same compound, the half-life in [6] is 2.7 h. The “inhibition (INH)” value at Cytochrome P450 2D6 [7] and at Cytochrome P450 2C8 was “Not Active” in each case. Besides, in [8], the AUC at 336 h was determined as 131 µM·h.
